Source: PubChem (several laboratories)
TAAR1 ag: human TAAR1 agonism; Q96RJ0; CHO RD-HGA16 TAAR1, Fluo-8 calcium fluorescence; vehicle wells 0%, saturating PEA agonist 100%; activation, % at 3 µM; 0.99% of 360,000 active; AID 624467;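 active means activation above the mean activation of all test compounds in the run plus 3 SD, cut at about 38% in these data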
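Test system: RD-HGA16 (CHO) cells co-expressing Gα16 and hTAAR1; dosing: one-point dosing at 3 µM (nominal); timing: 17-24 h seeding, 75 min 37 °C dye, 30 min RT; signal: kinetic Fluo-8 calcium fluorescence; read-out basis: % activation relative to PEA EC100 response; controls: DMSO and PEA EC100; replicates: n 1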
Platelet DG rel: platelet dense granule release activity; human platelet-rich plasma, SFLLRN dense granule ATP release, luminescence; inhibition, %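 (compounds screened at 7.5 µM in platelet-rich plasma)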; 0.22% of 300,000 active; AID 1663;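 active means mean replicate score, as percent of positive control, at or above 50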
Rce1 inh: inhibitors of yeast Ras-converting enzyme; Q03530; yeast membranes, quenched prenylated peptide cleavage fluorescence; calls only; 0.27% of 290,000 active;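 active means fall in fluorescence gain of 50% or more versus controls, with final raw signal at or below 3038400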;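 further: plate controls were neutral control wells for no effect and wells lacking membranes for full effect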
TAAR1 antagonist: human TAAR1 antagonism; inhibition, % at 3 µM; 1.5% of 360,000 active; CHO RD-HGA16 TAAR1, Fluo-8 calcium fluorescence, antagonist;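 active means inhibition above a per-plate cutoff, the mean inhibition of test compounds on that plate plus 3 SD, cut at about 49% in these data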;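 further: 0% = DMSO plus EC80 beta-PEA response and 100% = DMSO alone without agonist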
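Material: RD-HGA16 CHO cells with stable hTAAR1 and Gα16; Dosing: single nominal final test compound concentration of 3 µM; Schedule: seeding 17-24 h prior, 75-min 37 °C, 30-min RT dye loading; Detection: kinetic Fluo-8 calcium fluorescence measurement; Measure: % inhibition from peak post-agonist over basal fluorescence ratio; Benchmarks: vehicle and agonist controls.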
VLA-4 inh: inhibition in a human VLA-4 binding assay | P13612 | VLA-4 expressing cells, ligand binding flow cytometry | inhibition, % (about 7 µM as worked out from the volumes in the protocol) | 0.2% of 330,000 active | AID 2557; in the data active means inhibition above about 50%
TAAR1 ag confirm: human TAAR1 agonism, confirmed; shares compounds with TAAR1 ag; CHO RD-HGA16 TAAR1, Fluo-8 calcium fluorescence; scaled: DMSO 0%, maximal phenethylamine 100%; activation, % at 3 µM; 82% of 2,400 active;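 active means activation above a cutoff set at the run's mean compound activation plus 3 SD, cut at about 39% in these data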
Ga16 nonsel ag: counter-screen for TAAR1 agonists: nonselective agonists in parental cells; shares compounds with TAAR1 ag; CHO-Ga16 parental, Fluo-8 calcium fluorescence; normalized to maximal ATP response, DMSO zero; activation, % at 3 µM; 50% of 2,400 active; AID 651787;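 active means activation above the run cutoff, the mean activation over all tested wells plus 3 SD, cut at about 12% in these data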;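 further: 0% = DMSO wells and 100% = maximal ATP response on the peak over basal ratio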
TAAR1 desens: TAAR1 response desensitization, agonist counter-screen; CHO RD-HGA16 hTAAR1, Fluo-8 calcium, beta-PEA response inhibition; inhibition, % at 3 µM; 46% of 2,400 active; shares compounds with TAAR1 ag;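 active means inhibition above the run cutoff, the mean inhibition of all test compounds plus 3 SD, cut at about 49% in these data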;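 further: beta-PEA stimulus applied at its EC80; loss of beta-PEA calcium signal after compound pretreatment read as receptor desensitization; 0% = DMSO with beta-PEA at EC80 and 100% = DMSO alone without agonist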
Ga16 antag count: counter-screen for TAAR1 agonists: nonselective Ga16 antagonists | shares compounds with TAAR1 ag | CHO-Ga16 ATP-induced calcium, Fluo-8 fluorescence | inhibition, % at 3 µM | 39% of 2,400 active;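 active means inhibition above the plate's mean compound inhibition plus 3 SD, computed per plate, cut at about 22% in these data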;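 further: 0% = EC80 ATP with DMSO and 100% = DMSO wells without ATP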
* marks the source's active call; other numbers are inactive results; i = inactive; x = not tested or not shown. Most compounds without a hit are left out; they make up all but 2.6% or so of the library.

SMILES | TAAR1 ag | Platelet DG rel | Rce1 inh | TAAR1 antagonist | VLA-4 inh | TAAR1 ag confirm | Ga16 nonsel ag | TAAR1 desens | Ga16 antag count
O=C(NCCc1ccccc1)c1ccc([N+](=O)[O-])cc1 | 56.2* | 1.6 | i | 32.0 | 13.2 | 96.8* | 4.5 | 56.9* | -3.8
Cc1cc(Cl)c(OCCCNC2CCCC2)c(Br)c1 | 58.0* | -1.1 | i | -2.6 | 9.9 | 28.1 | 10.5 | 5.5 | 13.0
COc1ccc(C)cc1NC(=O)C1CCCN(S(=O)(=O)c2cccc3cccnc23)C1 (stereo not drawn) | x | -2.9 | i | x | -4.5 | x | x | x | x
O=C(NCCc1ccco1)C(=O)NCC1OCCCN1S(=O)(=O)c1ccccc1 (stereo not drawn) | 65.9* | -8.6 | i | 23.8 | 5.5 | 35.7 | 6.3 | 10.1 | 8.6
COC(=O)[C@@]12C[C@@H](CC(=O)NCc3ccccc3)C(=O)N(Cc3ccccc3)C1=CCC(C)(C)C2 | 1.2 | x | x | -13.9 | x | x | x | x | x
O=C(O)C1CCCCC1C(=O)NCCc1ccc(Cl)cc1 (stereo not drawn) | 70.2* | x | i | 16.6 | 2.7 | 54.1* | 0.0 | 6.7 | 5.3
CCCCc1c(-c2ccccc2OC)ncn1CCc1cccc(Cl)c1 | 66.4* | x | x | 46.6 | x | 84.4* | 18.8* | 82.7* | 33.9*
c1ccc(COc2ccc(OCCCNC3CCCC3)cc2)cc1 | 53.4* | 10.3 | i | 3.0 | 14.1 | 78.7* | 24.1* | 49.2* | 19.6
O=C(Cn1cnc2ccccc2c1=O)Nc1ccc2c(c1)OCCO2 | 5.3 | -0.2 | i | 10.8 | 11.4 | x | x | x | x
COc1ccc(C(=O)NNC(=S)NC(=O)c2cc(-c3ccccc3)nc3ccccc23)cc1 | 128.0* | -5.0 | i | 87.9* | -1.4 | 122.3* | 93.7* | 94.6* | 73.1*
CCc1nc(N)c(C#N)c(-c2ccco2)c1C | 80.6* | 14.6 | i | -17.8 | -1.5 | 3.8 | 2.6 | 2.2 | 3.4
S=C1SCN(CCc2ccccc2)CN1CCc1ccccc1 | 81.8* | x | x | 86.1* | x | 90.2* | 5.4 | 91.8* | 14.9
CCCc1c(-c2ccc(Cl)cc2)ncn1CCc1ccccc1OC | 55.9* | x | x | 52.1* | x | 82.1* | 14.9* | 83.3* | 26.4*
Cc1ccc(O)c(NC(=O)c2cc([N+](=O)[O-])ccc2Cl)c1 | 1.8 | 0.9 | i | 3.1 | -22.5 | x | x | x | x
COCCCn1c(=O)c2sccc2n2c(CCCC(=O)NCC3CCCO3)nnc12 (stereo not drawn) | 4.3 | -44.8 | i | -28.7 | -11.9 | x | x | x | x
Cc1cc(OCC(O)CNC(C)c2ccccc2)ccc1C(C)C (stereo not drawn) | 62.7* | -8.2 | i | 29.6 | 4.0 | 70.7* | 32.1* | 53.7* | 32.1*
O=C(Nc1ccccc1)c1ccccc1O | 10.1 | 0.0 | i | -0.1 | 4.1 | x | x | x | x
Cc1cccc(Nc2nc(NCc3ccco3)c3ccccc3n2)c1 | 69.6* | 2.2 | i | 30.7 | i | 49.8* | 4.5 | 48.3 | 27.6*
Cc1ccc(NC(=O)COc2cccc(C)c2C)cc1S(=O)(=O)N1CCCCCC1 | -0.7 | -13.9 | i | 24.5 | 6.3 | x | x | x | x
N=C1N(/N=C/c2ccccc2)C(=Nc2ccccc2)C(=S)N1c1ccccc1 | 46.2* | 20.4 | i | 12.2 | 0.9 | 4.1 | -0.7 | 26.0 | 13.8
CN(C)c1ccc(/C=N/NC(=O)CNC(=O)/C=C/c2ccccc2)cc1 | -0.3 | 0.7 | i | -11.4 | 14.1 | x | x | x | x
COc1ccc(NC(=O)CN(c2ccc(C)cc2)S(=O)(=O)c2c(C)nn(C)c2C)cc1 | 0.5 | -12.1 | i | -8.7 | -2.7 | x | x | x | x
